Measured values published in ChEMBL document CHEMBL1140069, “In vitro antifungal activity of polyfunctionalized 2-(hetero)arylquinolines prepared through imino Diels-Alder reactions” (2008).
In brackets after ≈: the same amount, converted by molar mass.

What was measured:
Type in all cases: functional
[1] = test system: Cryptococcus neoformans; assay: Antimicrobial activity against Cryptococcus neoformans ATCC 32264 at 25 ug/ml after 48 hrs; conditions: ATCC 32264, 48 h
Summary of the method: (§1)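 Percent growth inhibition in 96-well microplates. Compound stocks in DMSO (≤2%) were diluted in RPMI-1640 to final 100–6.25 µg/mL, and 100 µL inoculum was added (final 200 µL). Controls were a growth well (inoculum with matching DMSO, no compound) and a sterility well (no inoculum). Inhibition was calculated against growth and sterility wells.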

[2] = test system: Trichophyton rubrum; assay: Antifungal activity against Trichophyton rubrum C110 after 48 hrs by broth microdilution technique; conditions: read-out: MIC
Summary of the method: (§2)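 CLSI broth microdilution: M-27 A2 for yeasts and M-38 A for filamentous fungi. Medium is RPMI-1640 buffered to pH 7.0 with MOPS. Compound is diluted twofold from 250 to 0.98, final DMSO ≤2%. Inoculum is 1–5 × 10³ CFU/mL. Plates are incubated at 35 °C in a moist, dark chamber and read visually at 48 h. MIC100 is the lowest concentration giving total growth inhibition versus drug-free control.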

[3] = test system: Cryptococcus neoformans; assay: Antimicrobial activity against Cryptococcus neoformans IM 042074 isolate at 6.25 ug/ml after 48 hrs; summary of the method: as §1
[4] = test system: Cryptococcus neoformans; assay: Antimicrobial activity against Cryptococcus neoformans IM 972751 isolate at 50 ug/ml after 48 hrs
Summary of the method: (§3)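 Clinical Cryptococcus isolates kept on Sabouraud-dextrose agar slopes; inoculum 1–5 × 10³ CFU/mL. Quinoline DMSO stocks were diluted in RPMI-1640 to final 100–6.25 µg/mL, with DMSO ≤2%. An equal volume of inoculum was added (200 µL per well). Run in triplicate.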

[5] = test system: Candida albicans; assay: Antimicrobial activity against Candida albicans ATCC 10231 at 100 ug/ml after 24 hrs; conditions: ATCC 10231, 24 h
Summary of the method: (§4)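 Growth-inhibition microplate test. Strains are grown on Sabouraud-chloramphenicol agar for 48 h at 30 °C, and inoculum is added to RPMI-1640 containing compound at a final 100–6.25, with DMSO ≤2%. Each strain has a growth control (same DMSO, no compound) and a sterility control.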

[6] = test system: Cryptococcus neoformans; assay: Antimicrobial activity against Cryptococcus neoformans IM 042074 isolate at 100 ug/ml after 48 hrs; summary of the method: as §1
[7] = test system: Nakaseomyces glabratus; assay: Antimicrobial activity against Candida glabrata C115 isolate at 100 ug/ml after 24 hrs; summary of the method: as §4
[8] = test system: Cryptococcus neoformans; assay: Antimicrobial activity against Cryptococcus neoformans IM 983036 isolate at 6.25 ug/ml after 48 hrs; summary of the method: as §3
[9] = test system: Candida albicans; assay: Antimicrobial activity against Candida albicans C128 isolate at 25 ug/ml after 24 hrs; summary of the method: as §4
[10] = test system: Cryptococcus neoformans; assay: Antimicrobial activity against Cryptococcus neoformans IM 983036 isolate at 50 ug/ml after 48 hrs; summary of the method: as §3
[11] = test system: Nannizzia gypsea; assay: Antifungal activity against Microsporum gypseum C115 after 48 hrs by broth microdilution technique; summary of the method: as §2
[12] = test system: Candida albicans; assay: Antimicrobial activity against Candida albicans C128 isolate at 50 ug/ml after 24 hrs; summary of the method: as §4
[13] = test system: Cryptococcus neoformans; assay: Antimicrobial activity against Cryptococcus neoformans IM 042074 isolate at 12.5 ug/ml after 48 hrs; summary of the method: as §1
[14] = test system: Candida albicans; assay: Antimicrobial activity against Candida albicans C130 isolate at 6.25 ug/ml after 24 hrs; summary of the method: as §4
[15] = test system: Candida albicans; assay: Antimicrobial activity against Candida albicans C129 isolate at 6.25 ug/ml after 24 hrs; summary of the method: as §4
[16] = test system: Cryptococcus neoformans; assay: Antimicrobial activity against Cryptococcus neoformans IM 031706 isolate at 50 ug/ml after 48 hrs; summary of the method: as §1
[17] = test system: Cryptococcus neoformans; assay: Antimicrobial activity against Cryptococcus neoformans IM 983040 isolate at 50 ug/ml after 48 hrs; summary of the method: as §3
[18] = test system: Candida albicans; assay: Antimicrobial activity against Candida albicans C130 isolate at 100 ug/ml after 24 hrs; summary of the method: as §4
[19] = test system: Candida tropicalis; assay: Antimicrobial activity against Candida tropicalis C131 isolate at 12.5 ug/ml after 24 hrs; summary of the method: as §1
[20] = test system: Candida albicans; assay: Antimicrobial activity against Candida albicans C128 isolate at 100 ug/ml after 24 hrs; summary of the method: as §4
[21] = test system: Cryptococcus neoformans; assay: Antimicrobial activity against Cryptococcus neoformans IM 961951 isolate at 100 ug/ml after 48 hrs; summary of the method: as §1
[22] = test system: Cryptococcus neoformans; assay: Antimicrobial activity against Cryptococcus neoformans IM 031631 isolate at 50 ug/ml after 48 hrs; summary of the method: as §1
[23] = test system: Cryptococcus neoformans; assay: Antimicrobial activity against Cryptococcus neoformans IM 00319 isolate at 12.5 ug/ml after 48 hrs; summary of the method: as §1
[24] = test system: Nakaseomyces glabratus; assay: Antimicrobial activity against Candida glabrata C115 isolate at 12.5 ug/ml after 24 hrs; summary of the method: as §4
[25] = test system: Cryptococcus neoformans; assay: Antimicrobial activity against Cryptococcus neoformans ATCC 32264 at 6.25 ug/ml after 48 hrs; conditions: ATCC 32264, 48 h; summary of the method: as §1
[26] = test system: Pichia kudriavzevii; assay: Antimicrobial activity against Candida krusei C117 isolate at 6.25 ug/ml after 24 hrs; summary of the method: as §1
[27] = test system: Cryptococcus neoformans; assay: Antimicrobial activity against Cryptococcus neoformans IM 961951 isolate at 25 ug/ml after 48 hrs; summary of the method: as §3
[28] = test system: Candida albicans; assay: Antimicrobial activity against Candida albicans C127 isolate at 50 ug/ml after 24 hrs; conditions: C127, 24 h; summary of the method: as §4
[29] = test system: Candida tropicalis; assay: Antimicrobial activity against Candida tropicalis C131 isolate at 25 ug/ml after 24 hrs; summary of the method: as §1
[30] = test system: Cryptococcus neoformans; assay: Antimicrobial activity against Cryptococcus neoformans IM 031706 isolate at 6.25 ug/ml after 48 hrs; summary of the method: as §1
[31] = test system: Pichia kudriavzevii; assay: Antimicrobial activity against Candida krusei C117 isolate at 50 ug/ml after 24 hrs; summary of the method: as §1
[32] = test system: Cryptococcus neoformans; assay: Antimicrobial activity against Cryptococcus neoformans IM 00319 isolate at 100 ug/ml after 48 hrs; summary of the method: as §1
[33] = test system: Candida albicans; assay: Antimicrobial activity against Candida albicans C126 isolate at 12.5 ug/ml after 24 hrs; summary of the method: as §4
[34] = test system: Candida albicans; assay: Antimicrobial activity against Candida albicans C128 isolate at 6.25 ug/ml after 24 hrs; summary of the method: as §4
[35] = test system: Candida tropicalis; assay: Antimicrobial activity against Candida tropicalis C131 isolate at 100 ug/ml after 24 hrs; summary of the method: as §1
[36] = test system: Cryptococcus neoformans; assay: Antifungal activity against Cryptococcus neoformans ATCC 32264 after 48 hrs by broth microdilution technique; conditions: ATCC 32264, 48 h; summary of the method: as §2
[37] = test system: Cryptococcus neoformans; assay: Antimicrobial activity against Cryptococcus neoformans IM 052470 isolate at 100 ug/ml after 48 hrs; summary of the method: as §1
[38] = test system: Aspergillus niger; assay: Antifungal activity against Aspergillus niger ATCC 9029 after 48 hrs by broth microdilution technique; conditions: ATCC 9029, 48 h; summary of the method: as §2
[39] = test system: Saccharomyces cerevisiae; assay: Antifungal activity against Saccharomyces cerevisiae ATCC 9763 after 48 hrs by broth microdilution technique; conditions: ATCC 9763, 48 h; summary of the method: as §2
[40] = test system: Cryptococcus neoformans; assay: Antimicrobial activity against Cryptococcus neoformans IM 031631 isolate at 6.25 ug/ml after 48 hrs; summary of the method: as §1
[41] = test system: Cryptococcus neoformans; assay: Antimicrobial activity against Cryptococcus neoformans IM 031631 isolate at 25 ug/ml after 48 hrs; summary of the method: as §1
[42] = test system: Nakaseomyces glabratus; assay: Antimicrobial activity against Candida glabrata C115 isolate at 25 ug/ml after 24 hrs; summary of the method: as §1
[43] = test system: Candida parapsilosis; assay: Antimicrobial activity against Candida parapsilosis C124 isolate at 12.5 ug/ml after 24 hrs; conditions: Lodderomyces parapsilosis; summary of the method: as §1
[44] = test system: Cryptococcus neoformans; assay: Antimicrobial activity against Cryptococcus neoformans IM 972751 isolate at 6.25 ug/ml after 48 hrs; summary of the method: as §3

Molecule `Cc1cc(-c2ccncc2)nc2ccccc12` has an inhibition at 25 µg/mL [1] of 100%, an MIC [2] of 25 µg/mL (≈ 113 µM) and an inhibition at 6.25 µg/mL [3] of 68%. It also gave an inhibition at 50 µg/mL [4] of 20%, an inhibition at 100 µg/mL [5] of 100% and an inhibition at 100 µg/mL [6] of 92%. The inhibition at 100 µg/mL [7] was 75%, the inhibition at 6.25 µg/mL [8] was 0% and the inhibition at 25 µg/mL [9] was 0%. It also gave an inhibition at 50 µg/mL [10] of 69%, an MIC [11] of 25 µg/mL (≈ 113 µM) and an inhibition at 50 µg/mL [12] of 15%. The inhibition at 12.5 µg/mL [13] was 76%, the inhibition at 6.25 µg/mL [14] was 0% and the inhibition at 6.25 µg/mL [15] was 0%. For the same molecule, the inhibition at 50 µg/mL [16] was 69%, the inhibition at 50 µg/mL [17] was 34% and the inhibition at 100 µg/mL [18] was 84%. For the same molecule, the inhibition at 12.5 µg/mL [19] was 54%, the inhibition at 100 µg/mL [20] was 88% and the inhibition at 100 µg/mL [21] was 97%. It also gave an inhibition at 50 µg/mL [22] of 75%, an inhibition at 12.5 µg/mL [23] of 32% and an inhibition at 12.5 µg/mL [24] of 1%. It also gave an inhibition at 6.25 µg/mL [25] of 83%, an inhibition at 6.25 µg/mL [26] of 0% and an inhibition at 25 µg/mL [27] of 78%. It also gave an inhibition at 50 µg/mL [28] of 65%, an inhibition at 25 µg/mL [29] of 60% and an inhibition at 6.25 µg/mL [30] of 21%. For the same molecule, the inhibition at 50 µg/mL [31] was 3%, the inhibition at 100 µg/mL [32] was 92% and the inhibition at 12.5 µg/mL [33] was 0%. For the same molecule, the inhibition at 6.25 µg/mL [34] was 0%, the inhibition at 100 µg/mL [35] was 100% and the MIC [36] was 25 µg/mL (≈ 113 µM). For the same molecule, the inhibition at 100 µg/mL [37] was 99%, the MIC [38] was 200 µg/mL (≈ 908 µM) and the MIC [39] was 50 µg/mL (≈ 227 µM). The inhibition at 6.25 µg/mL [40] was 12%, the inhibition at 25 µg/mL [41] was 57% and the inhibition at 25 µg/mL [42] was 4%. The inhibition at 12.5 µg/mL [43] was 0% and the inhibition at 6.25 µg/mL [44] was 0%.
Work on `c1ccc(-c2ccc3ccccc3n2)cc1` [2-PHENYLQUINOLINE] yielded an inhibition at 25 µg/mL [1] of 77%, an MIC [2] of 25 µg/mL (≈ 122 µM) and an inhibition at 6.25 µg/mL [3] of 0%. The inhibition at 50 µg/mL [4] was 54%, the inhibition at 100 µg/mL [5] was 0% and the inhibition at 100 µg/mL [6] was 84%. For the same molecule, the inhibition at 6.25 µg/mL [8] was 0%, the inhibition at 50 µg/mL [10] was 12% and the MIC [11] was 16 µg/mL (≈ 77.9 µM). It also gave an inhibition at 12.5 µg/mL [13] of 7%, an inhibition at 50 µg/mL [16] of 46% and an inhibition at 50 µg/mL [17] of 29%. It also gave an inhibition at 100 µg/mL [21] of 45%, an inhibition at 50 µg/mL [22] of 34% and an inhibition at 12.5 µg/mL [23] of 0%. The inhibition at 6.25 µg/mL [25] was 0%, the inhibition at 25 µg/mL [27] was 10% and the inhibition at 6.25 µg/mL [30] was 0%. For the same molecule, the inhibition at 100 µg/mL [32] was 47%, the MIC [36] was 31.2 µg/mL (≈ 152 µM) and the inhibition at 100 µg/mL [37] was 88%. For the same molecule, the MIC [38] was > 250 µg/mL, the MIC [39] was 125 µg/mL (≈ 609 µM) and the inhibition at 6.25 µg/mL [40] was 0%. For the same molecule, the inhibition at 25 µg/mL [41] was 15% and the inhibition at 6.25 µg/mL [44] was 0%.
